Compound activity deposited in PubChem by Johns Hopkins Ion Channel Center.
KCNQ1 block: inhibitors of human KCNQ1 potassium channel; P51787; CHO-K1 KCNQ1, FluxOR thallium flux fluorescence; active compounds read high; B-score at 10 µM; 310,000 compounds, 1.3% hits;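 active = compounds whose thallium flux B-score, printed positive for inhibition, exceeds three library SD while starting fluorescence stays within three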;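 note: channel opened by potassium depolarization with thallium stimulus after 20 min compound exposure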
KCNK3 block: human KCNK3 channel inhibition, primary screen. B-score at 10 µM. CHO-KCNK3 thallium flux, FluxOR fluorescence; active compounds read low. 340,000 compounds, 0.84% hits. O14649. AID 602410;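 active = B-score under library mean minus 4 SD, starting fluorescence ratio at most library mean plus 5 SD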;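 note: more negative B-score means stronger inhibition of thallium flux through KCNK3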
Target sequence (O14649 whole entry, looked up): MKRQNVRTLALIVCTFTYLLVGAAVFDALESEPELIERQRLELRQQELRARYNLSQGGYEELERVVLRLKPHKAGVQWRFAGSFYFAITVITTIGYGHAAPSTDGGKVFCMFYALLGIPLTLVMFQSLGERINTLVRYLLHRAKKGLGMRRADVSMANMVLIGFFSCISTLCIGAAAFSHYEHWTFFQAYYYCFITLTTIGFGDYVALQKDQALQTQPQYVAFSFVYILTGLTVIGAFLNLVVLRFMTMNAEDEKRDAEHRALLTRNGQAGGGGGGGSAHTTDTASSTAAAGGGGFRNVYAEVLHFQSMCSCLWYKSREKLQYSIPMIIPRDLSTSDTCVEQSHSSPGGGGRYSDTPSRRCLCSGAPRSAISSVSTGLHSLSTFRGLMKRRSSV
hERG rescue: compounds protecting human hERG from proarrhythmic drug block; Q12809; CHO-hERG, FluxOR thallium flux, dofetilide IC70 present; activation (rescue from dofetilide block), less the hit threshold, % at 10 µM; 310,000 compounds, 0.51% hits;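 active = activation above the mean of controls blocked by dofetilide plus 5 SD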;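 note: thallium influx through hERG after potassium depolarization seen as dye fluorescence rise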
KCNQ1 pot: potentiators or activators of human KCNQ1 potassium channel; P51787; CHO-K1 KCNQ1, thallium flux FluxOR fluorescence; active compounds read high; B-score at 10 µM; 310,000 compounds, 0.35% hits;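 active = fluorescence ratio B-score, a plate-corrected score, at least three library SD, with initial intensity B-score within 5 SD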
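Assay system: CHO-K1 cells stably expressing KCNQ1; Medium: assay buffer with matched DMSO; Also added: K+/Tl+ depolarizing stimulus; Dosing: single dose; Timing: dye 90 min, compound 20 min, room temperature; Measured by: kinetic FluxOR thallium fluorescence, 10-s 1-Hz baseline, 110-s post-stimulus read; Read-out: peak-minus-minimum fluorescence over initial fluorescence, negative-control normalized, B-scored.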
KCNK9 block: inhibitors of human KCNK9 two-pore domain potassium channel; Q9NPC2; HEK293 KCNK9, FluxOR thallium flux fluorescence; active compounds read low; B-score at 10 µM; 310,000 compounds, 1.2% hits; AID 488922;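 active = ratio B-score over 3 SD below the library mean, with starting fluorescence within 5 SD of its mean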;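 note: negative B-score means less thallium flux so channel inhibition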
KCNK9 block conf: confirmation of human KCNK9 potassium channel inhibitors; inhibition, % at 10 µM; shares compounds with KCNK9 block; HEK293 KCNK9 cells, FluxOR thallium flux fluorescence; 4,900 compounds, 43% hits; AID 492992;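 active = thallium signal inhibited by more than 5 SD of the compound-free buffer control wells, on both duplicate plates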;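 note: 0% = assay buffer control wells without compound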
Kir21 sel: mouse Kir2.1 off-target activity of KCNK9 modulators. shares compounds with KCNK9 block. 4,900 compounds, 4% hits. Kir2.1 cells, FluxOR thallium flux fluorescence. inhibition, % at 10 µM;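 active = thallium signal drop more than 5 SD beyond the mean of the no-compound control wells, seen in both duplicate plates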;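 note: signal is fluorescence rise after thallium addition divided by baseline fluorescence; plate controls were assay buffer only for no effect and full block by chlorpromazine control for full effect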
HEK293 Tl ctr: second check of KCNK9 modulator effects in non-induced HEK293 cells. shares compounds with KCNK9 block. FluxOR thallium flux. inhibition, % at 10 µM. 4,900 compounds, 40% hits;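 active = thallium signal drop beyond 5 SD of the untreated control mean, on both duplicate plates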;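 note: plate controls were buffer only IC0 wells for no effect and SID17386958 at its maximal inhibitory level for full effect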
KCNK3 inh conf: human KCNK3 channel inhibition, confirmation assay; ratio percent of control, % at 10 µM; AID 651638; shares compounds with KCNK3 block; CHO-KCNK3 thallium flux, FluxOR fluorescence; 0% buffer, 100% carvedilol maximal block; 2,400 compounds, 99% hits;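 active = ratio percent of control, averaged over triplicates, above buffer control mean plus 5 SD, cut at about 64% in these data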;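 note: ratio is the fluorescence rise from min to max over baseline after thallium stimulus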
KCNK3 noninduced: counter-screen for KCNK3 inhibitors: effect in non-induced cells; shares compounds with KCNK3 block; non-induced KCNK3 parental cells, FluxOR thallium flux; active compounds read low; thallium flux ratio (lower = more inhibition) at 10 µM; 2,400 compounds, 40% hits; AID 651747;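 active = thallium flux ratio, averaged over three wells, more than 5 SD below the buffer control mean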;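 note: host cells are CHO cells without KCNK3 induction; ratio is peak minus trough fluorescence over baseline then normalized to buffer controls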
An asterisk follows results filed as active; i = inactive; · = no result given. An excerpt weighted towards active compounds, which were near 3.1% of everything screened.

SMILES	KCNQ1 block	KCNK3 block	hERG rescue	KCNQ1 pot	KCNK9 block	KCNK9 block conf	Kir21 sel	HEK293 Tl ctr	KCNK3 inh conf	KCNK3 noninduced
O=C(C/C=N/OCc1ccc(Cl)cc1Cl)c1ccc(Cl)cc1	i	-9*	-9	i	-15*	43%*	i	43%*	93*	0.15*
CCOC(=O)/C(=N/Nc1ccccc1OC)N1CCCc2ccccc21	i	i	2	i	i	i	i	i	·	·
O=S(Cc1cc(Oc2ccccc2)nc(-c2ccccc2)n1)c1ccccc1 (stereo unspecified)	i	-10*	-11	i	-18*	70%*	i	37%*	115*	i
CC(C(=O)NC1C=CS(=O)(=O)C1)N1C(=O)/C(=C/c2cccc(Cl)c2)SC1=S (stereo unspecified)	i	i	-7	i	i	i	i	i	·	·
COc1cccc(-c2nn(-c3ccccc3)cc2/C=C\C(=O)c2cccs2)c1	i	-12*	-7	i	-9.5*	39%*	i	30%*	89*	i
CCCn1c(=O)c(C(=O)Nc2ccccc2C(=O)OCC)c(O)c2ccccc21	i	-8.9*	-11	i	-9.2*	54%*	i	38%*	92*	i
CSc1ccc(CN(C)C(=O)CCNS(=O)(=O)c2ccc(C)c(C)c2)cc1	i	i	-17	i	i	i	i	i	·	·
CSc1nc(Oc2ccc3ccccc3c2)c2sccc2n1	i	-9*	-5	i	-10*	41%*	i	32%*	98*	i
O=S(=O)(c1ccccc1)N(F)S(=O)(=O)c1ccccc1	·	i	·	·	·	·	·	·	·	·
O=C(CN1C(=O)NC(c2ccccc2)(c2ccccc2)C1=O)NCc1ccco1	·	i	·	·	·	·	·	·	·	·
C=C(C)COc1ccc(-c2ncnc(C(F)(F)F)c2-c2ccc(OC)cc2)c(O)c1	i	-9.2*	-6	i	i	i	i	i	109*	0.15*
O=C(c1cnc2c(c1)COc1ccc(Cl)cc1-2)c1ccccc1O	i	i	-3	i	i	·	·	·	·	·
C=CCC[C@H](Cc1ccc(F)cc1)C(=O)OC[C@H](C)NC(=O)[C@@H](CC=C)CC(=O)N[C@H](CO)Cc1ccccc1	·	i	·	·	·	·	·	·	·	·
COc1ccc2ccc(=O)oc2c1CC=C(C)C	i	-12*	-12	i	-15*	72%*	i	38%*	104*	i
COC(=O)[C@H](CCSC)NC(=O)N1CCN(c2cccc(C(F)(F)F)c2)CC1	i	i	-8	i	-8.8*	58%*	i	i	84*	i
CCN(C(=O)/C=C/c1ccccc1)C1CCCCC1	i	i	-10	i	i	i	i	i	·	·
C#Cc1ccc([C@H]2C=C(C(=O)N3CCN(Cc4ccccc4)CC3)O[C@@H](OCc3ccc(CO)cc3)C2)cc1	i	i	-9	i	i	i	i	i	·	·
CC(Cc1cccs1)NC(=O)Nc1ccc(Cl)c(Cl)c1 (stereo unspecified)	i	-13*	-12	i	-16*	62%*	i	42%*	110*	0.16*
O=C(N/N=C/c1cccc(Oc2ccccc2)c1)c1cccc(Br)c1	i	-11*	5.6*	i	-11*	54%*	i	26%*	99*	0.16*
O=C1c2ccccc2C(=O)N1CCCCSc1nc2ccccc2o1	i	i	-6	i	i	i	i	i	·	·
O=C(CCCN1C(=O)/C(=C\c2ccccc2)SC1=S)Nc1cccc(C(=O)O)c1	i	i	-6	i	i	·	·	·	·	·
CC(=O)Nc1sc(C)c(C)c1C(=O)OCCOc1ccccc1	i	-11*	-8	i	-13*	46%*	i	46%*	125*	0.13*
CCc1c(C)sc2nc3c(C(=O)N4CCOCC4)cc(C(=O)c4cc(F)ccc4O)cn3c(=O)c12	i	-8.8*	-6	i	-13*	i	i	24%*	96*	i
COc1cc(/C=N/N2CCN(Cc3ccc(C)cc3)CC2)cc(OC)c1O	i	i	-6	i	i	·	·	·	·	·
c1ccc(-c2nnnn2-c2ccccn2)cc1	·	i	·	·	·	·	·	·	·	·
SMILES	KCNQ1 block	KCNK3 block	hERG rescue	KCNQ1 pot	KCNK9 block	KCNK9 block conf	Kir21 sel	HEK293 Tl ctr	KCNK3 inh conf	KCNK3 noninduced
O=C(Nc1nc(-c2ccc(Cl)s2)cs1)c1cccs1	i	-8.9*	-14	i	-9.2*	i	i	32%*	97*	i
CN(CC(=O)Nc1cccc(S(=O)(=O)NC2=NCCC2)c1)Cc1ccccc1Cl	·	i	·	·	·	·	·	·	·	·
COc1ccc(C(=O)Nc2cccc(NC(=O)c3cccs3)c2)cc1	i	i	-8	i	i	·	·	·	·	·
O=C(NCc1ccc2c(c1)OCO2)c1ccc(-c2ccc(Cl)cc2)o1	i	-8.9*	-6	i	-8.6*	27%*	i	26%*	140*	0.12*
CCOC(=O)Cc1c(C)nc2c(-c3ccc(OC)cc3)c(C)nn2c1C	i	i	-10	i	i	i	i	i	·	·
O=C1Cc2cc(O)ccc2O1	·	i	·	·	·	·	·	·	·	·
CCc1c(C)nc2cc(-c3cc(OC)cc(OC)c3)nn2c1N1CCCC1	i	-9.8*	-4	i	-11*	58%*	i	26%*	100*	i
COc1ccc(CN(C(=O)CSc2nnc(-c3c[nH]c4ccccc34)o2)c2ccc(F)cc2)cc1OC	i	-14*	-17	i	-8.8*	i	i	i	105*	0.13*
CCN(CC(=O)Nc1cc(S(=O)(=O)N2CCOCC2)ccc1Cl)Cc1ccccc1	·	i	·	·	·	·	·	·	·	·
